In ChEMBL document CHEMBL2331506, “Design, synthesis, antiviral and cytostatic evaluation of novel isoxazolidine nucleotide analogues with a carbamoyl linker” (Bioorg Med Chem, 2013):
The source made the active and inactive calls. The rule behind the calls is not given here.

Tests used:
MDCK = assay: Cytotoxicity against dog MDCK cells assessed as alteration of cell morphology up to 100 uM by microscopic analysis; format: cell-based, Canis lupus familiaris
Procedure, shortened: (§1)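 Uninfected host-cell cultures were exposed to compound and examined by microscopy. Cytotoxicity was expressed as the minimum cytotoxic concentration (MCC) causing a microscopically detectable alteration of normal cell morphology.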

[1] = Cytotoxicity against cat CRFK cells assessed as alteration of cell morphology up to 100 uM by microscopic analysis; format: cell-based, Felis catus; procedure, shortened: as §1
Vero = assay: Cytotoxicity against african green monkey Vero cells assessed as alteration of cell morphology up to 100 uM by microscopic analysis; format: cell-based; conditions: chlorocebus sabaeus; procedure, shortened: as §1
HeLa = assay: Cytotoxicity against human HeLa cells assessed as alteration of cell morphology up to 100 uM by microscopic analysis; format: cell-based; procedure, shortened: as §1
HEL = assay: Cytotoxicity against human HEL cells assessed as alteration of cell morphology up to 100 uM by microscopic analysis; format: cell-based; procedure, shortened: as §1
[2] = system: Human immunodeficiency virus 2; assay: Antiviral activity against Human immunodeficiency virus 2 ROD infected in human CEM cells assessed as reduction of virus-induced giant cell formation at 250 uM after 4 to 5 days; format: functional, organism-based; conditions: CCRF-CEM
Procedure, shortened: (§2)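 CEM cells at 3 × 10^5 cells/mL were infected with HIV at 100 CCID50 per mL in the presence of compound dilutions. They were held 4–5 days at 37 °C in humidified CO2. Syncytium (giant cell) formation was scored microscopically, and EC50 was taken as the concentration inhibiting giant cell formation by 50%.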

[3] = system: Human immunodeficiency virus 1; assay: Antiviral activity against Human immunodeficiency virus 1 3B infected in human CEM cells assessed as reduction of virus-induced giant cell formation at 250 uM after 4 to 5 days; format: functional, organism-based; conditions: CCRF-CEM; procedure, shortened: as §2
Feline coronavirus = assay: Antiviral activity against Feline coronavirus infected in cat CRFK cells assessed as reduction of virus-induced cytopathogenicity at 250 uM; format: functional, organism-based
Felid alphaherpesvirus 1 = assay: Antiviral activity against Feline herpes virus infected in cat CRFK cells assessed as reduction of virus-induced cytopathogenicity at 250 uM; format: functional, organism-based
Influenza B virus = assay: Antiviral activity against Influenza B virus infected in dog MDCK cells assessed as reduction of virus-induced cytopathogenicity at 250 uM; format: functional, organism-based
Procedure, shortened: (§3)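 Confluent cell monolayers were infected with 100 CCID50 of virus while exposed to varying compound concentrations. Cytopathicity was scored once it was complete in untreated infected controls. EC50 was taken as the concentration that reduced virus-induced cytopathogenicity by 50%.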

Influenza A virus [4] = assay: Antiviral activity against Influenza A virus H3N2 infected in dog MDCK cells assessed as reduction of virus-induced cytopathogenicity at 250 uM; format: functional, organism-based; procedure, shortened: as §3
Influenza A virus [5] = assay: Antiviral activity against Influenza A virus H1N1 infected in dog MDCK cells assessed as reduction of virus-induced cytopathogenicity at 250 uM; format: functional, organism-based; procedure, shortened: as §3
Punta Toro virus = assay: Antiviral activity against Punta Toro virus infected in african green monkey Vero cells assessed as reduction of virus-induced cytopathogenicity at 250 uM; format: functional, organism-based
Procedure, shortened: (§4)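 Confluent monolayers (HEL fibroblasts, Vero, or HeLa cells as listed) were infected with 100 CCID50 of virus in the presence of varying compound concentrations. Virus-induced cytopathicity or plaque formation was scored once cytopathicity was complete in untreated infected controls. EC50 was taken as the concentration reducing cytopathogenicity or plaque formation by 50%.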

Sindbis virus = assay: Antiviral activity against Sindbis virus infected in african green monkey Vero cells assessed as reduction of virus-induced cytopathogenicity at 250 uM; format: functional, organism-based; procedure, shortened: as §4
Coxsackievirus B4 = assay: Antiviral activity against Coxsackievirus B4 infected in african green monkey Vero cells assessed as reduction of virus-induced cytopathogenicity at 250 uM; format: functional, organism-based; procedure, shortened: as §4
[6] = system: Mammalian orthoreovirus 1; assay: Antiviral activity against Reovirus 1 infected in african green monkey Vero cells assessed as reduction of virus-induced cytopathogenicity at 250 uM; format: functional, organism-based; procedure, shortened: as §4
Human respirovirus 3 = assay: Antiviral activity against Parainfluenza virus 3 infected in african green monkey Vero cells assessed as reduction of virus-induced cytopathogenicity at 250 uM; format: functional, organism-based; procedure, shortened: as §4
[7] = system: Respiratory syncytial virus; assay: Antiviral activity against Respiratory syncytial virus long infected in human HeLa cells assessed as reduction of virus-induced cytopathogenicity at 250 uM; format: functional, organism-based; procedure, shortened: as §4
[8] = system: Vesicular stomatitis virus; assay: Antiviral activity against Vesicular stomatitis virus infected in human HeLa cells assessed as reduction of virus-induced cytopathogenicity at 250 uM; format: functional, organism-based; procedure, shortened: as §3
Human alphaherpesvirus 1 [9] = assay: Antiviral activity against thymidine kinase-deficient, ACV-resistant Herpes simplex virus 1 KOS infected in human HEL cells assessed as reduction of virus-induced cytopathogenicity at 250 uM; format: functional, organism-based; procedure, shortened: as §3
[10] = system: Vesicular stomatitis virus; assay: Antiviral activity against Vesicular stomatitis virus infected in human HEL cells assessed as reduction of virus-induced cytopathogenicity at 250 uM; format: functional, organism-based; procedure, shortened: as §3
Human alphaherpesvirus 2 = assay: Antiviral activity against Herpes simplex virus 2 G infected in human HEL cells assessed as reduction of virus-induced cytopathogenicity at 250 uM; format: functional, organism-based; conditions: strain G; procedure, shortened: as §4
Human alphaherpesvirus 1 [11] = assay: Antiviral activity against Herpes simplex virus 1 KOS infected in human HEL cells assessed as reduction of virus-induced cytopathogenicity at 250 uM; format: functional, organism-based; procedure, shortened: as §4

Compound	Activity (MDCK)	Activity [1]	Activity (Vero)	Activity (HeLa)	Activity (HEL)	inhibition [2]	inhibition [3]	inhibition (Feline coronavirus)	inhibition (Felid alphaherpesvirus 1)	inhibition (Influenza B virus)	inhibition (Influenza A virus [4])	inhibition (Influenza A virus [5])	inhibition (Punta Toro virus)	inhibition (Sindbis virus)	inhibition (Coxsackievirus B4)	inhibition [6]	inhibition (Human respirovirus 3)	inhibition [7]	inhibition [8]	inhibition (Human alphaherpesvirus 1 [9])	also measured
CCOP(=O)(OCC)[C@@H]1C[C@H](C(=O)Nc2cccc(Cl)c2)ON1C (mixture of isomers)	Non-toxic	Non-toxic	Non-toxic	Non-toxic	Non-toxic	inactive	inactive	inactive	inactive	inactive	inactive	inactive	inactive	inactive	inactive	inactive	inactive	inactive	inactive	inactive	inhibition [10]: inactive; inhibition (Human alphaherpesvirus 2): inactive; inhibition (Human alphaherpesvirus 1 [11]): inactive
CCOP(=O)(OCC)[C@H]1C[C@H](C(=O)Nc2cc(OC)c(OC)cc2C#N)ON1C (mixture of isomers)	Non-toxic	Non-toxic	Non-toxic	Non-toxic	Non-toxic	inactive	inactive	inactive	inactive	inactive	inactive	inactive	inactive	inactive	inactive	inactive	inactive	inactive	inactive	inactive	inhibition [10]: inactive; inhibition (Human alphaherpesvirus 2): inactive; inhibition (Human alphaherpesvirus 1 [11]): inactive
CCOP(=O)(OCC)[C@@H]1C[C@@H](C(=O)Nc2ccccc2Cl)ON1C (racemic)	Non-toxic	Non-toxic	Non-toxic	Non-toxic	Non-toxic	inactive	inactive	inactive	inactive	inactive	inactive	inactive	inactive	inactive	inactive	inactive	inactive	inactive	inactive	inactive	inhibition [10]: inactive; inhibition (Human alphaherpesvirus 2): inactive; inhibition (Human alphaherpesvirus 1 [11]): inactive
CCOP(=O)(OCC)[C@@H]1C[C@H](C(=O)Nc2cc(OC)c(OC)c(OC)c2)ON1C (racemic)	Non-toxic	Non-toxic	Non-toxic	Non-toxic	Non-toxic	inactive	inactive	inactive	inactive	inactive	inactive	inactive	inactive	inactive	inactive	inactive	inactive	inactive	inactive	inactive	inhibition [10]: inactive; inhibition (Human alphaherpesvirus 2): inactive; inhibition (Human alphaherpesvirus 1 [11]): inactive
CCOP(=O)(OCC)[C@H]1C[C@H](C(=O)Nc2ccc(F)cc2)ON1C (racemic)	Non-toxic	Non-toxic	Non-toxic	Non-toxic	Non-toxic	inactive	inactive	inactive	inactive	inactive	inactive	inactive	inactive	inactive	inactive	inactive	inactive	inactive	inactive	inactive	inhibition [10]: inactive; inhibition (Human alphaherpesvirus 2): inactive; inhibition (Human alphaherpesvirus 1 [11]): inactive
CCOP(=O)(OCC)[C@@H]1C[C@H](C(=O)Nc2cccc(C#N)c2)ON1C (racemic)	Non-toxic	Non-toxic	Non-toxic	Non-toxic	Non-toxic	inactive	inactive	inactive	inactive	inactive	inactive	inactive	inactive	inactive	inactive	inactive	inactive	inactive	inactive	inactive	inhibition [10]: inactive; inhibition (Human alphaherpesvirus 2): inactive; inhibition (Human alphaherpesvirus 1 [11]): inactive
CCOP(=O)(OCC)[C@H]1C[C@H](C(=O)Nc2ccccc2Br)ON1C (mixture of isomers)	Non-toxic	Non-toxic	Non-toxic	Non-toxic	Non-toxic	inactive	inactive	inactive	inactive	inactive	inactive	inactive	inactive	inactive	inactive	inactive	inactive	inactive	inactive	inactive	inhibition [10]: inactive; inhibition (Human alphaherpesvirus 2): inactive; inhibition (Human alphaherpesvirus 1 [11]): inactive
CCOP(=O)(OCC)[C@@H]1C[C@H](C(=O)Nc2ccc(Br)cc2)ON1C (mixture of isomers)	Non-toxic	Non-toxic	Non-toxic	Non-toxic	Non-toxic	inactive	inactive	inactive	inactive	inactive	inactive	inactive	inactive	inactive	inactive	inactive	inactive	inactive	inactive	inactive	inhibition [10]: inactive; inhibition (Human alphaherpesvirus 2): inactive; inhibition (Human alphaherpesvirus 1 [11]): inactive
